{"data": "Experimental data gathered from unrelated publications", "target": "RAC-beta serine/threonine-protein kinase (AKT2, Homo sapiens, UniProt P31751)"}
{"assay": "binding, competition with immobilised ligand", "conditions": "1 µM", "remaining binding [%]": 100, "Compound": "CNC(=O)[C@@H]1CC[C@@H](n2c(-c3ccc4cnccc4c3)nc3ccc(C(=O)NCc4cccc(C(N)=O)c4)cc32)C1"}
{"assay": "cell-free assay, competition with immobilised ligand", "conditions": "0.1 µM", "remaining binding [%]": 100, "Compound": "CC(C)CC(=O)N1CCc2nc(-c3ccc(Br)cc3)nc(N(C)Cc3ccccc3)c2C1"}
{"assay": "binding, competition with immobilised ligand", "conditions": "1 µM", "remaining binding [%]": 100, "Compound": "Nc1ncc2c(n1)-c1c([nH]c3ccc(C#CC4CC4)cc13)CCCC2"}
{"assay": "binding, competition with immobilised ligand", "conditions": "50 nM", "remaining binding [%]": 100, "Compound": "C[C@@H]1CN(c2ccc3ncc(-c4ccc5[nH]nc(C6CC6)c5c4)n3n2)C[C@H](C)O1"}
{"assay": "binding, competition with immobilised ligand", "conditions": "10 µM", "remaining binding [%]": 62, "Compound": "c1cncc(-c2cccc(Nc3nccc(NC4CCCCC4)n3)c2)c1"}
{"assay": "binding, competition with immobilised ligand", "conditions": "1 µM", "remaining binding [%]": 87, "Compound": "O=C(Nc1c[nH]nc1C(=O)NC1CCNCC1)c1cc(F)cc(F)c1"}
{"assay": "binding", "conditions": "1 µM", "remaining binding [%]": 93, "Compound": "C[C@@H]1CCN(c2nccc(-c3cnn4ncccc34)n2)C1"}
{"assay": "binding, competition with immobilised ligand", "conditions": "1 µM", "remaining binding [%]": 87, "Compound": "O=C(NCCCN1CCOCC1)c1ccc(Nc2nccc(-c3cc4ccccc4s3)n2)cc1"}
{"assay": "binding", "conditions": "1 µM", "remaining binding [%]": 100, "Compound": "COc1ccnn2ncc(-c3ccnc(N(C)C)n3)c12"}
{"assay": "binding, competition with immobilised ligand", "conditions": "1 µM", "remaining binding [%]": 100, "Compound": "C=CC(=O)N1CCC(C(=O)NCC(=O)N2CCN(c3nc(-c4cnc(N)nc4C(F)F)nc(N4CCOCC4)n3)CC2)CC1"}
{"assay": "binding, competition with immobilised ligand", "conditions": "1 µM", "remaining binding [%]": 89, "Compound": "O=C(c1ccc(Nc2ncc(Cl)c(-c3ccc(Cl)s3)n2)cc1)N1CCC(N2CCCC2)CC1"}
{"assay": "binding, competition with immobilised ligand", "conditions": "0.1 µM", "remaining binding [%]": 99, "Compound": "C[C@@H](c1ccc(-n2cnc3c(N)ncnc32)cc1)N1CCc2nn(C)c(Cc3ccccc3)c2C1=O"}
{"assay": "cell-free assay, competition with immobilised ligand", "conditions": "1 µM", "remaining binding [%]": 84, "Compound": "N#CC1(c2ccccn2)CCN(Cc2cc(C(=O)N3CCCC3)c(=O)n3ccccc23)CC1"}
{"assay": "cell-free assay, competition with immobilised ligand", "conditions": "5 µM", "remaining binding [%]": 95, "Compound": "COc1ncc2cc3ccccc3nc2c1C#N"}
{"assay": "cell-free assay, competition with immobilised ligand", "conditions": "1 µM", "remaining binding [%]": 99, "Compound": "CC(=O)N1CCC(c2ccc(C(=O)NC(=N)N)cc2C(F)(F)F)CC1"}
{"assay": "binding", "conditions": "1 µM", "remaining binding [%]": 88, "Compound": "CN(C)c1nccc(-c2cnc3ncccn23)n1"}
{"assay": "cell-free assay, competition with immobilised ligand", "conditions": "1 µM", "remaining binding [%]": 100, "Compound": "O=C(O)[C@@H]1[C@@H](Cn2nnc3ccccc3c2=O)CC[C@H]1C(=O)c1ccc(OCCC2CCOCC2)cc1"}
{"assay": "binding, competition with immobilised ligand", "conditions": "1 µM", "remaining binding [%]": 100, "Compound": "O=C(c1ccc(Nc2nccc(-c3cc4ccccc4s3)n2)cc1)N1CCC(N2CCCC2)CC1"}
{"assay": "binding", "conditions": "1 µM", "remaining binding [%]": 100, "Compound": "CC1CCCN1c1nccc(-c2cnn3ncccc23)n1 (stereo not drawn)"}
{"assay": "cell-free assay, competition with immobilised ligand", "conditions": "1 µM", "remaining binding [%]": 89, "Compound": "COc1ccc2c(O[C@@H]3C[C@H]4C(=O)N[C@]5(C(=O)O)CC5/C=C\\CCCCC[C@H](NC(=O)OC5CCCC5)C(=O)N4C3)cc(-c3csc(NC(=O)C(C)C)n3)nc2c1C (stereo partly drawn)"}
{"assay": "binding", "conditions": "1 µM", "remaining binding [%]": 86, "Compound": "F[C@@H]1CCN(c2nccc(-c3cnn4ncccc34)n2)C1"}
{"assay": "cell-free assay, competition with immobilised ligand", "conditions": "1 µM", "remaining binding [%]": 72, "Compound": "CCC(=O)N[C@@H]1CC[C@H](C(=O)N(C)c2ccc(-c3nc4ccccc4o3)cc2)C1"}
{"assay": "binding", "conditions": "1 µM", "remaining binding [%]": 100, "Compound": "N[C@@H]1CCN(c2nccc(-c3cnn4ncccc34)n2)C1"}
{"assay": "cell-free assay, competition with immobilised ligand", "conditions": "1 µM", "remaining binding [%]": 95, "Compound": "CN(C)c1ncnc(-c2ccc3nc(Nc4cc(CN5CCN(C(=O)CC(F)(F)F)CC5)ccn4)[nH]c3c2)c1Cl"}
